Reference: ChEMBL document CHEMBL2331267 (J Med Chem, 2013)

test system: not listed separately; experiment: Chemical stability of the compound in DMSO-d6 solution after 120 mins by LC/MS analysis; format: physicochemical; conditions: 2 h; call rule not given here

Stability	Compound
Unstable	CCCCCCNC(=O)n1c(C)c(C)c(=O)[nH]c1=O
Unstable	CCCCCCNC(=O)n1c(Cl)cc(=O)[nH]c1=O

test system: not listed separately; experiment: Chemical stability of the compound in buffer at pH 4.5 after 30 mins by LC/MS analysis; format: physicochemical; conditions: read-out: Stability

remaining at 0.5 h [%]	Compound
22	CCCCCCNC(=O)n1cc(C#N)c(=O)[nH]c1=O

test system: not listed separately; experiment: Antiproliferative activity against human SW403 cells after 72 hrs by MTT assay; format: functional, cell-based; conditions: SW-403, 72 h
In short: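 SW403 cells exposed to compounds for 72 h; viability read by MTT reduction, n=4 per drug concentration; EC50 derived from concentration–response.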

Compound	EC50 [nM]
CCCCCCNC(=O)n1cc(-c2ccccc2)c(=O)[nH]c1=O	24000
CCCCCCNC(=O)n1cc(F)c(=O)n(C)c1=O	22000
CCCCCCCCNC(=O)n1ccc(=O)[nH]c1=O	20000

biological target: T1, Acid ceramidase (Rattus norvegicus, UniProt Q6P7S1); experiment: Inhibition of rat recombinant acid ceramidase expressed in human HEK293 cells using N-lauroylceramide as substrate incubated for 30 mins prior to substrate addition measured after 30 mins by LC/MS analysis; conditions: hek293
T1 sequence (Q6P7S1 whole entry): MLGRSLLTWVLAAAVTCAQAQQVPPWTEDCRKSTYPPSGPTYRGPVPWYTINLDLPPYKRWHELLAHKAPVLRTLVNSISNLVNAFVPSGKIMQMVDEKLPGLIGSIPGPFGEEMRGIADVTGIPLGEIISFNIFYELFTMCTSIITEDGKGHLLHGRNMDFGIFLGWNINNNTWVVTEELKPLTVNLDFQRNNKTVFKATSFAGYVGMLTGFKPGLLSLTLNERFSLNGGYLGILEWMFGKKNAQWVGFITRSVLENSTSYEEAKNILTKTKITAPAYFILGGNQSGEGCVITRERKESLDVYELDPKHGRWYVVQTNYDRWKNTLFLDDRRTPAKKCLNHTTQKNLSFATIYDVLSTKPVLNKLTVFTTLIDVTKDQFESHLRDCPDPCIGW
In short: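 Rat AC from cell lysate: sucrose/Tris homogenate, 12000g pellet, freeze–thaw in PBS, 105000g supernatant. Enzyme (50 μg protein) preincubated 30 min, 37 °C, with inhibitor (final DMSO 1%) in pH 4.5 phosphate/citrate buffer with 0.1% NP-40, 150 mM NaCl, 3 mM DTT; 100 μM N-lauroylceramide, 30 min, 37 °C; lauric acid quantified by LC/MS against heptadecanoic acid standard.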

Compound	IC50
CCCCCCN(C)C(=O)n1ccc(=O)[nH]c1=O	Not Active
CCCCCCNC(=O)N1CCC(=O)NC1=O	Not Active

Other lines, results leading:

IC50	Compound
ND(Unstable)	CCCCCCNC(=O)n1cc(C#N)c(=O)[nH]c1=O
ND(Unstable)	CCCCCCNC(=O)n1c(C)c(C)c(=O)[nH]c1=O
ND(Unstable)	CCCCCCNC(=O)n1c(Cl)cc(=O)[nH]c1=O

same assay, conditions: hek293; read-out: IC50

IC50 [nM]	Compound
12	CCCCCCNC(=O)n1cc(C(F)(F)F)c(=O)[nH]c1=O
426	CCCCCCNC(=O)n1ccc(=O)[nH]c1=O
29	CCCCCCNC(=O)n1cc(F)c(=O)[nH]c1=O [CARMOFUR]

same assay, conditions: read-out: IC50

Compound	IC50 [nM]
CCCCCCNC(=O)n1ccc(=O)n(C)c1=O	53
CCCCCCNC(=O)n1cc(F)c(=O)n(CC)c1=O	18
CCCCCCNC(=O)n1cc(F)c(=O)n(CC2CC2)c1=O	61
CCCCCCNC(=O)n1cc(F)c(=O)n(C(=O)C(C)C)c1=O	21
CCCCCCNC(=O)n1cc(F)c(=O)n(C(=O)OC)c1=O	7
CCCCCCNC(=O)n1cc(F)c(=O)n(C(=O)OCC)c1=O	12
CCCCCCNC(=O)n1cc(F)c(=O)n(C(=O)OCC(C)C)c1=O	16
CCCCCCNC(=O)n1cc(F)c(=O)n(C(=O)c2ccccc2)c1=O	20
CCCCNC(=O)n1ccc(=O)[nH]c1=O	8500
CCCCCCCCNC(=O)n1cc(F)c(=O)n(C(=O)OC)c1=O	4

Other lines, results leading:

IC50 [nM]	Compound
1460	CCCCCCNC(=O)n1cc(C)c(=O)[nH]c1=O
733	CCCCCCNC(=O)n1cc(CC)c(=O)[nH]c1=O
13	CCCCCCNC(=O)n1cc(F)c(=O)n(C)c1=O
2100	CCCCCNC(=O)n1ccc(=O)[nH]c1=O
325	CCCCCCCNC(=O)n1ccc(=O)[nH]c1=O
46	CCCCCCCCNC(=O)n1cc(F)c(=O)[nH]c1=O
283	CCCCCCCCNC(=O)n1ccc(=O)[nH]c1=O
464	CCCCCCCCCNC(=O)n1ccc(=O)[nH]c1=O

biological target: T2, Acid ceramidase (Homo sapiens, UniProt Q13510); experiment: Inhibition of acid ceramidase (unknown origin); conditions: not given
T2 sequence (Q13510 whole entry): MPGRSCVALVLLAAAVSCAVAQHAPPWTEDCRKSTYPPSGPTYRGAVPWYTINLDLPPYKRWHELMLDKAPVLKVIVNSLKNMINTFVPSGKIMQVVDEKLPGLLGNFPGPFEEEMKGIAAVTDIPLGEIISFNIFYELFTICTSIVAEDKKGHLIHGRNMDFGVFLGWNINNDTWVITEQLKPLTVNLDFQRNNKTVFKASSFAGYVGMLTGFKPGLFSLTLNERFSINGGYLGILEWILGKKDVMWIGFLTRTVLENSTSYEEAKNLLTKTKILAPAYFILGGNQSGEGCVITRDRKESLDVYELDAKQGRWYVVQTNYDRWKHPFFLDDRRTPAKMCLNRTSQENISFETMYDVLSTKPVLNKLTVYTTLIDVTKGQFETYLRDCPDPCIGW

Ki [nM]	Compound
500000	CCCCCCCC/C=C\CCCCCCCC(=O)NCCO [OLEOYLETHANOLAMIDE]
